# Key:
# Escherichia coli [1] = assay: Estimated rate of [3H]DHS uptake in Escherichia coli K12 (ATCC 25868); assay type: functional; parameters: unit not given here
# Outline: (§1)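 Cultures in tryptone-peptone broth at 37 °C with shaking, grown from OD600 ~0.05 to 0.20, then preexposed to antibiotic for 20 min at 37 °C. Cells pelleted, resuspended in equal volume fresh broth, pulsed 5.0 min at 37 °C with [3H]DHS (1.0 µCi/mL, 3.8 Ci/mmol). Samples filtered, washed with 0.1 M LiCl, scintillation counted. C50 = half-maximal rate estimated from dose-response curves.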
# [2] = (§2) Lethal dose required to kill 90% of the Escherichia coli K12 (ATCC 25868) cell population; assay type: ADME
# Outline: (§3)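 E. coli K12 in tryptone-peptone broth at 37 °C, OD600 0.20, exposed 20 min at 37 °C to antibiotic; pellets resuspended to OD600 0.10–0.15 in TPB, serially diluted, plated on tryptone-peptone agar, colonies counted after overnight at 37 °C. Value is the concentration killing 90% of the population.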
# Escherichia coli [3] = assay: Concentration required for half maximum rate of enhanced [3H]DHS (Dihydrostreptomycin) uptake in Escherichia coli K12 (ATCC 25868)was estimated from dose-response curves; assay type: functional; outline: as §1
# [4] = (§4) Percent killing of the total Escherichia coli K12 (ATCC 25868) cells at the C50 concentration was determined.; assay type: ADME
# Escherichia coli [5] = system: Escherichia coli;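 note: escherichia coli cells, read-out is the rate of enhanced [3H]DHS uptake, C50 being the level that yields half of the maximal rate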
# Escherichia coli [6] = assay: Estimated rate of [3H]DHS (Dihydrostreptomycin) uptake in Escherichia coli K12 (ATCC 25868) [pmol/min (optical density unit)E-1] at the C50 was determined.; assay type: functional; outline: as §1
# Escherichia coli [7] = assay: Estimated rate of [3H]DHS (Dihydrostreptomycin) uptake in Escherichia coli K12 (ATCC 25868) [pmol/min (optical density unit)E-1] at the C50 was determined.; OD means optical density; assay type: functional
# Outline: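 E. coli K12 grown in tryptone-peptone broth at 37 °C with shaking to OD600 0.20, preexposed 20 min at 37 °C to antibiotic across a dose range; cells pelleted, resuspended in TPB, given [3H]DHS (1.0 µCi/mL, 3.8 Ci/mmol) for 5.0 min at 37 °C; filtered, washed with 0.1 M LiCl, scintillation counted. Rate read at C50 (half-maximal induced rate) from dose-response curves.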
# [8] = as §2; assay type: functional; outline: as §3
# [9] = as §4; assay type: functional
# Escherichia coli [10] = assay: Estimated rate of [3H]DHS (Dihydrostreptomycin) uptake in Escherichia coli K12 (ATCC 25868) [pmol/min (optical density unit)E-1] at the C50 was determined;OD means optical density; assay type: functional; outline: as §1
# [11] = (§5) Percent killing of the total Escherichia coli K12 (ATCC 25868)cells at the C50 concentration was determined.; assay type: ADME
# [12] = as §5; assay type: functional
Compound,Uptake at C50 (Escherichia coli [1]),LD90 [2] [µM],Kill at C50 [4] [%],C50 (Escherichia coli [5]) [µM],also measured
CNC1C(OC2OC(CO)C(N)C(O)C2O)OC2CC(NC(=O)C(O)CCN)C(OC3C(N)CC(N)C(O)C3O)OC2C1O (centres undefined),2.6,0.72,93,–,C50 (Escherichia coli [3]): 0.84 µM
CNC1C(OC2OC(CO)C(N)C(O)C2O)OC2CC(NC(=O)CN)C(OC3C(N)CC(N)C(O)C3O)OC2C1O (centres undefined),3.3,0.83,53,0.45,–
NCC1CCC(N)C(OC2C(N)CC(N)C(OC3OC(CO)C(O)C(N)C3O)C2O)O1 (centres undefined),8.1,0.89,74,–,–
CNC1C(OC2OC(CO)C(N)C(O)C2O)OC2CC(N)C(OC3C(N)CC(NC(=O)CN)C(O)C3O)OC2C1O (centres undefined),2.1,0.84,94,–,C50 (Escherichia coli [3]): 1.1 µM
NCC1OC(OC2C(N)CC(NC(=O)C3(O)CNC3)C(OC3OC(CO)C(O)C(N)C3O)C2O)C(N)CC1O (centres undefined),4.4,0.63,50,0.12,–
COC1C(O)C(N)C(OC2OC([C@H](C)N)CCC2N)C(O)C1N(C)C(=O)CN (some centres undefined),5.6,0.7,93,0.86,–
CNC1C(O)C(OC2C(N)CC(N)C(OC3OC(C(C)N)CCC3N)C2O)OCC1(C)O (centres undefined),–,0.14,98,–,C50 (Escherichia coli [3]): 0.26 µM; Uptake at C50 (Escherichia coli [6]): 6.5
NC[C@H]1O[C@H](O[C@@H]2[C@@H](O)[C@H](O[C@@H]3[C@H](O)[C@H](N)C[C@@H](N)[C@H]3O[C@H]3O[C@@H](CO)[C@@H](O)C[C@@H]3N)O[C@@H]2CO)[C@@H](N)[C@@H](O[C@H]2O[C@H](CO)[C@@H](O)[C@H](O)[C@@H]2O)[C@@H]1O,4.4,0.88,78,0.57,–
NCC1OC(OC2C(N)CC(NC(=O)C3(O)CCNC3)C(OC3OC(CO)C(O)C(N)C3O)C2O)C(N)CC1O (centres undefined),4.4,0.31,65,0.12,–
CNC1C(OC2OC(CO)C(N)C(O)C2O)OC2CC(N)C(OC3C(N)CC(NC(=O)C(O)CCN)C(O)C3O)OC2C1O (centres undefined),2.4,1.2,53,–,C50 (Escherichia coli [3]): 0.39 µM
CN(C)[C@@H]1C(O)=C(C(N)=O)C(=O)[C@@]2(O)C(O)=C3C(=O)c4c(O)cccc4[C@@](C)(O)[C@H]3C[C@@H]12,–,–,–,> 50,–
CN1C(NC2OC(CO)C(OC(N)=O)C(O)C2NC(=O)CC(N)CCCN)=N[C@@H]2[C@H](O)CNC(=O)[C@H]21 (some centres undefined),4.1,–,–,0.1,–
CN[C@@H]1[C@H](O)[C@H](NC)[C@H]2O[C@@]3(O)C(=O)C[C@@H](C)O[C@H]3O[C@@H]2[C@H]1O,–,–,–,> 10,–
CN[C@H]1C[C@@H](N)[C@H](O)[C@@H](O[C@@H]2O[C@H](CO)[C@H](O)[C@H]3O[C@@]4(O[C@H]23)O[C@H]([C@H](N)CO)[C@H](O)[C@H](O)[C@H]4O)[C@@H]1O,–,–,–,> 50,–
NCCCCNCCCN,–,–,–,> 50,–
NC[C@@H]1O[C@@H](O[C@H]2[C@H](O)[C@@H](O[C@H]3O[C@H](CO)[C@@H](O)[C@H](N)[C@H]3O)[C@H](N)C[C@@H]2N)[C@@H](O)[C@H](O)[C@H]1O,3.5,–,–,0.95,–
O=C(N[C@H](CO)[C@H](O)c1ccc([N+](=O)[O-])cc1)C(Cl)Cl,–,–,–,> 50,–

Compound,Uptake at C50 (Escherichia coli [1]),LD90 [2] [µM],Kill at C50 [4] [%],C50 (Escherichia coli [5]) [µM],also measured
"4-Amino-N-[5-amino-4-(3-amino-6-aminomethyl-4,5-dihydroxy-tetrahydro-pyran-2-yloxy)-3-(3,4-dihydroxy-5-hydroxymethyl-tetrahydro-furan-2-yloxy)-2-hydroxy-cyclohexyl]-2-hydroxy-butyramide (Butirosin)",4,–,–,0.13,–
NCC[C@H](O)C(=O)N[C@@H]1C[C@H](N)[C@@H](O[C@H]2O[C@H](CN)[C@@H](O)[C@H](O)[C@H]2O)[C@H](O)[C@H]1O[C@H]1O[C@H](CO)[C@@H](O)[C@H](N)[C@H]1O (stereo in doubt),–,–,–,0.21,Uptake at C50 (Escherichia coli [7]): 4.7
NCC[C@H](O)C(=O)N[C@@H]1C[C@H](N)[C@@H](O[C@H]2O[C@H](CN)[C@@H](O)[C@H](O)[C@H]2O)[C@H](O)[C@H]1O[C@H]1O[C@H](CO)[C@@H](O)[C@H](N)[C@H]1O (stereo in doubt) [AMIKACIN],–,–,–,–,LD90 [8]: 0.32 µM; Kill at C50 [9]: 76%
CN[C@@H]1[C@@H](O[C@H]2O[C@H](CO)[C@@H](N)[C@H](O)[C@H]2O)OC2C[C@@H](N)[C@@H](O[C@H]3[C@H](O)[C@@H](O)[C@H](N)C[C@@H]3N)OC2[C@@H]1O (some centres undefined) [APRAMYCIN],–,0.67,95,0.87,Uptake at C50 (Escherichia coli [10]): 4
NC[C@H]1O[C@H](O[C@H]2[C@H](O)[C@@H](O[C@H]3O[C@H](CO)[C@@H](O)[C@H](N)[C@H]3O)[C@H](N)C[C@@H]2N)[C@H](N)[C@@H](O)[C@@H]1O [BEKANAMYCIN],6.8,1.1,–,0.27,Kill at C50 [11]: 31%
NC[C@@H]1O[C@H](O[C@H]2[C@@H](O)[C@H](O[C@@H]3[C@@H](O)[C@H](N)C[C@H](N)[C@H]3O[C@H]3O[C@H](CN)[C@@H](O)[C@H](O)[C@H]3N)O[C@@H]2CO)[C@H](N)[C@@H](O)[C@@H]1O [FRAMYCETIN],1.6,0.46,82,0.34,–
CN[C@@H]1[C@@H](O)[C@@H](O[C@@H]2[C@@H](O)[C@H](O[C@H]3O[C@H]([C@@H](C)NC)CC[C@H]3N)[C@@H](N)C[C@H]2N)OC[C@]1(C)O [GENTAMICIN C1],–,0.25,85,0.21,Uptake at C50 (Escherichia coli [7]): 5.5
NC[C@H]1O[C@H](O[C@H]2[C@H](O)[C@@H](O[C@H]3O[C@H](CO)[C@@H](O)[C@H](N)[C@H]3O)[C@H](N)C[C@@H]2N)[C@H](O)[C@@H](O)[C@@H]1O [KANAMYCIN A],–,0.85,93,–,–
NC[C@@H]1O[C@H](O[C@H]2[C@@H](O)[C@H](O[C@@H]3[C@@H](O)[C@H](N)C[C@H](N)[C@H]3O[C@H]3O[C@H](CO)[C@@H](O)C[C@H]3N)O[C@@H]2CO)[C@H](N)[C@@H](O)[C@@H]1O[C@H]1O[C@H](CO)[C@@H](O)[C@H](O)[C@@H]1O [LIVIDOMYCIN],5.5,0.87,–,0.18,Kill at C50 [11]: 40%
CCN[C@@H]1C[C@H](N)[C@@H](O[C@H]2OC(CN)=CC[C@H]2N)[C@H](O)[C@H]1O[C@H]1OC[C@](C)(O)[C@H](NC)[C@H]1O [NETILMICIN],5.8,0.38,86,0.32,–
NC[C@@H]1O[C@H](O[C@H]2[C@@H](O)[C@H](O[C@@H]3[C@@H](O)[C@H](N)C[C@H](N)[C@H]3O[C@H]3O[C@H](CO)[C@@H](O)[C@H](O)[C@H]3N)O[C@@H]2CO)[C@H](N)[C@@H](O)[C@@H]1O [PAROMOMYCIN],3.9,0.78,–,0.32,Kill at C50 [11]: 61%
NC[C@H]1O[C@H](O[C@H]2[C@H](O[C@@H]3O[C@H](CO)[C@@H](O)[C@H]3O)[C@@H](O)[C@H](N)C[C@@H]2N)[C@H](N)[C@@H](O)[C@@H]1O [RIBOSTAMYCIN],2.6,0.17,99,1.2,–
CN[C@@H]1[C@@H](O)[C@@H](O[C@@H]2[C@@H](O)[C@H](O[C@H]3OC(CN)=CC[C@H]3N)[C@@H](N)C[C@H]2N)OC[C@]1(C)O [SISOMICIN],7,0.49,77,0.31,–
CN[C@@H]1[C@H](O[C@H]2[C@H](O[C@H]3[C@H](O)[C@@H](O)[C@H](N=C(N)N)[C@@H](O)[C@@H]3N=C(N)N)O[C@@H](C)[C@]2(O)C=O)O[C@@H](CO)[C@H](O)[C@H]1O [STREPTOMYCIN],5.8,–,–,0.34,LD90 [8]: 0.36 µM; Kill at C50 [12]: 88%
NC[C@H]1O[C@H](O[C@H]2[C@H](O)[C@@H](O[C@H]3O[C@H](CO)[C@@H](O)[C@H](N)[C@H]3O)[C@H](N)C[C@@H]2N)[C@H](N)C[C@@H]1O [TOBRAMYCIN],8.3,0.71,–,–,C50 (Escherichia coli [3]): 0.24 µM; Kill at C50 [11]: 54%
GENTAMICIN [listing 1 of 2 here],–,0.43,–,–,Kill at C50 [11]: 72%
GENTAMICIN [listing 2 of 2 here],7.3,–,–,0.24,–

# Reference: ChEMBL document CHEMBL1123673, “Comparison of aminoglycoside antibiotics with respect to uptake and lethal activity in Escherichia coli” (J Med Chem, 1987)
